Source: ChEMBL document CHEMBL4321814, “Design of Gallinamide A Analogs as Potent Inhibitors of the Cysteine Proteases Human Cathepsin L and Trypanosoma cruzi Cruzain” (J Med Chem, 2019)
The source made the active and inactive calls. The calls are words filed in the database; no cut-off is given here.

Experiments:
[1] = biological target: Procathepsin L (Homo sapiens) (UniProt P07711); experiment: Inhibition of human cathepsin L assessed as Kinact /Ki ratio using fluorogenic substrate cbz-FR-AMC monitored for 90 to 120 mins by spectrophotometry
Chain of Procathepsin L (Homo sapiens) (P07711 114-333 limits assumed): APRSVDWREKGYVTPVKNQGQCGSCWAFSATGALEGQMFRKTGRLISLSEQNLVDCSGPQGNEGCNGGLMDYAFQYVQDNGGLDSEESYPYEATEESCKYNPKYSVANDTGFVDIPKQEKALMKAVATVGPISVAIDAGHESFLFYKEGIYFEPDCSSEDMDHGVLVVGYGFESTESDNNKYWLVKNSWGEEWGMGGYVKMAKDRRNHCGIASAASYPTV
Summary of the method: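 Continuous kinetic assay with 0.5 ng/mL final cathepsin L and 10 μM Z-FR-AMC, with DMSO below 6%. Inhibitors were a 3-fold, 11-point series from […] to 1.0 μM. Substrate and inhibitor were combined and enzyme was added to start the reaction. AMC release was read for 2 h and converted via an AMC standard curve. Progress curves were fitted to a six-parameter covalent inhibition model (k_inact, association/dissociation constants).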

Cruzipain = Cruzipain (Trypanosoma cruzi, UniProt P25779); experiment: Inhibition of recombinant Trypanosoma cruzi Cruzain expressed in Pichia pastoris using Z-Phe-Arg-AMC substrate incubated for 30 mins by fluorescence based assay
Chain of Cruzipain (P25779 whole entry): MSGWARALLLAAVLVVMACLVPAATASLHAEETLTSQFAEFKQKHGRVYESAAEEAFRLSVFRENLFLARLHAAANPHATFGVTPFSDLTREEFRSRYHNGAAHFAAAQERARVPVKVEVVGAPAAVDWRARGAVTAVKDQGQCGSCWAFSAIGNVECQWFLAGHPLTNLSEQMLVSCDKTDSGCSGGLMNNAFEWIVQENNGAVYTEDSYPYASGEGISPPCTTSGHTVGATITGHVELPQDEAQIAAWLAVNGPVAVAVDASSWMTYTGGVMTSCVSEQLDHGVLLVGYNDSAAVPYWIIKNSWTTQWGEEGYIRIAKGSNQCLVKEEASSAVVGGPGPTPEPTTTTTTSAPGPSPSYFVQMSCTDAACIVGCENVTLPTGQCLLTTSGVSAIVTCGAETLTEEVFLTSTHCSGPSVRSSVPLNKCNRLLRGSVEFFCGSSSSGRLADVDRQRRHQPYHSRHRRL

Trypanosoma cruzi = format: functional; conditions: C2C12, 72 h, read-out: LD50 (the source's name)
[2] = Cytotoxicity in mouse C2C12 cells assessed as reduction in cell viability incubated for 3 days; format: cell-based; conditions: read-out: LD50
[3] = biological target: Procathepsin L (Homo sapiens) (UniProt P07711); experiment: Irreversible inhibition of human cathepsin L assessed as reduction in enzyme activity using fluorogenic substrate cbz-FR-AMC incubated for 30 mins followed by 100 fold dilution and measured after 2 hrs by spectrophotometry
Summary of the method: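 Preincubation-dilution: cathepsin L at 100-fold final assay concentration incubated 30 min with inhibitor at 10-fold its IC₅₀. Then diluted 100-fold into assay buffer with 10 μM Z-FR-AMC, giving standard enzyme level and 0.1× IC₅₀ inhibitor. AMC fluorescence read continuously in kinetic mode for 2 h and activity compared with vehicle control.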

[4] = biological target: Procathepsin L (Homo sapiens) (UniProt P07711); experiment: Irreversible inhibition of human cathepsin L assessed as residual enzyme activity using fluorogenic substrate cbz-FR-AMC incubated for 30 mins followed by 100 fold dilution and measured after 2 hrs by spectrophotometry
[5] = biological target: Procathepsin L (Homo sapiens) (UniProt P07711); experiment: Irreversible inhibition of human cathepsin L assessed as residual enzyme activity using fluorogenic substrate cbz-FR-AMC incubated for 30 mins followed by 100 fold dilution and measured after 1 hrs by spectrophotometry
[6] = biological target: Procathepsin L (Homo sapiens) (UniProt P07711); experiment: Reversible inhibition of human cathepsin L assessed as residual enzyme activity using fluorogenic substrate cbz-FR-AMC incubated for 30 mins followed by 100 fold dilution and measured after 1 hrs by spectrophotometry

SMILES | Ratio [1] [×10³ /M/s] | IC50 (Cruzipain) [nM] | LC50 (Trypanosoma cruzi) [nM] | CC50 at 72 h [2] [nM] | inhibition [3] | Activity [4] [%] | inhibition [5] | Activity [6] [%]
COC1=CC(=O)N(C(=O)/C=C/[C@H](C)NC(=O)[C@H](CC(C)C)NC(=O)[C@H](CC(C)C)OC(=O)[C@H](Cc2ccccc2)N(C)C)[C@H]1Cc1ccccc1 | 3480 | 0.73 | 18.6 | > 10000 |  |  |  | 
CC[C@H](C)[C@@H](C(=O)O[C@@H](CC(C)C)C(=O)N[C@@H](CC(C)C)C(=O)N[C@@H](C)/C=C/C(=O)N1C(=O)C=C(OC)[C@@H]1CC(C)C)N(C)C | 2510 | 0.49 | 5.1 | > 10000 |  |  |  | 
COC1=CC(=O)N(C(=O)/C=C/[C@H](C)NC(=O)[C@H](CC(C)C)NC(=O)[C@H](CC(C)C)OC(=O)[C@H](C(C)C)N(C)C)[C@H]1C | 487 | 2.89 | 12.9 | > 10000 |  |  |  | 
CC[C@H](C)[C@@H](C(=O)O[C@@H](CC(C)C)C(=O)N[C@@H](CC(C)C)C(=O)N[C@H](/C=C/C(=O)N1C(=O)C=C(OC)[C@@H]1C)Cc1ccccc1)N(C)C |  | 0.84 | 35.8 | > 10000 |  |  |  | 
CC[C@H](C)[C@@H](C(=O)O[C@@H](CC(C)C)C(=O)N[C@@H](CC(C)C)C(=O)N[C@@H](C)/C=C/C(=O)N1C(=O)C=C(OC)[C@@H]1Cc1ccccc1)N(C)C |  | 0.76 | 19.1 | > 10000 |  |  |  | 
COC1=CC(=O)N(C(=O)/C=C/[C@H](Cc2ccccc2)NC(=O)[C@H](CC(C)C)NC(=O)[C@H](CC(C)C)OC(=O)[C@H](Cc2ccccc2)N(C)C)[C@@H]1Cc1ccccc1 | 1390 | 3.69 | > 10000 | > 10000 |  |  |  | 
COC1=CC(=O)N(C(=O)/C=C/[C@H](Cc2ccccc2)NC(=O)[C@H](CC(C)C)NC(=O)[C@H](CC(C)C)OC(=O)[C@H](Cc2ccccc2)N(C)C)[C@H]1C | 819 | 1.2 | 60.3 | > 10000 |  |  |  | 
COC1=CC(=O)N(C(=O)/C=C/[C@H](Cc2ccccc2)NC(=O)[C@H](CC(C)C)NC(=O)[C@H](CC(C)C)OC(=O)[C@H](C(C)C)N(C)C)[C@H]1CC(C)C | 1780 | 0.25 | 16.4 | > 10000 |  |  |  | 
CC[C@H](C)[C@@H](C(=O)O[C@@H](CC(C)C)C(=O)N[C@@H](CC(C)C)C(=O)N[C@@H](/C=C/C(=O)N1C(=O)C=C(OC)[C@@H]1Cc1ccccc1)Cc1ccccc1)N(C)C | 6.9 | 81 | 1080 | > 10000 |  |  |  | 
COC1=CC(=O)N(C(=O)/C=C/[C@H](Cc2ccccc2)NC(=O)[C@H](CC(C)C)NC(=O)[C@H](CC(C)C)OC(=O)[C@H](Cc2ccccc2)N(C)C)[C@H]1Cc1ccccc1 | 1060 | 1.35 | > 10000 | > 10000 |  |  |  | 
CC[C@H](C)[C@@H](C(=O)O[C@@H](CC(C)C)C(=O)N[C@@H](CC(C)C)C(=O)N[C@@H](/C=C/C(=O)N1C(=O)C=C(OC)[C@H]1Cc1ccccc1)Cc1ccccc1)N(C)C | 23.9 | 37.1 | 537 | > 10000 |  |  |  | 
C#CCCCCOC1=CC(=O)N(C(=O)/C=C/[C@H](C)NC(=O)[C@H](CC(C)C)NC(=O)[C@H](CC(C)C)OC(=O)[C@H]([C@@H](C)CC)N(C)C)[C@@H]1C |  | 0.47 | 17 | > 10000 |  |  |  | 
CC(C)CCNC(=O)[C@H](CC(C)C)NC(=O)[C@H]1O[C@@H]1C(=O)O |  |  |  |  | Active |  |  | 
CC[C@H](C)[C@@H](C(=O)O[C@@H](CC(C)C)C(=O)N[C@@H](CC(C)C)C(=O)N[C@@H](C)/C=C/C(=O)N1C(=O)C=C(OC)[C@@H]1C)N(C)C [GALLINAMIDE A] | 901 | 0.26 | 14.7 | > 10000 |  | 5 | Active | 
CC[C@H](C)[C@@H](C(=O)O[C@@H](CC(C)C)C(=O)N[C@@H](CC(C)C)C(=O)N[C@H](/C=C/C(=O)N1C(=O)C=C(OC)[C@@H]1Cc1ccccc1)Cc1ccccc1)N(C)C | 719 | 1.15 | 33.8 | > 10000 |  |  |  | 
O=C(Cn1ccnc1[N+](=O)[O-])NCc1ccccc1 [BENZNIDAZOLE] |  |  | 1500 |  |  |  |  | 
CC[C@H](C)[C@@H](C(=O)O[C@@H](CC(C)C)C(=O)N[C@@H](CC(C)C)C(=O)N[C@H](/C=C/C(=O)N1C(=O)C=C(OC)[C@@H]1CC(C)C)Cc1ccccc1)N(C)C |  | 1.08 | 61.8 | > 10000 |  |  |  | 
CC[C@H](C)[C@@H](C(=O)O[C@@H](CC(C)C)C(=O)N[C@@H](CC(C)C)C(=O)N[C@@H](C)CCC(=O)N1C(=O)C=C(OC)[C@@H]1C)N(C)C |  |  |  |  |  |  |  | 75
CC[C@H](C)[C@@H](C(=O)O[C@@H](CC(C)C)C(=O)N[C@@H](CC(C)C)C(=O)N[C@H](/C=C/C(=O)N1C(=O)C=C(OC)[C@H]1Cc1ccccc1)Cc1ccccc1)N(C)C | 1030 | 1.07 | 33.3 | > 10000 |  |  |  | 
